# Reference: PubChem BioAssay
# Active and inactive are the calls of the source.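 How the source made its calls, unless noted: active means viability at or under a set limit in both replicates, limit being median viability minus 3 SD (cut at about 48% in these data, passing the limit was not always enough); inconclusive means at or under the limit in just one replicate; inactive means at or above the limit in both replicates.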
# Assays:
# [1] = Her2 expression decrease, cell viability multiplex – SKBR3 breast tumor cells, AlphaScreen, ATP viability, primary screen (AID 461;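 active means Her2 level under about 52% in both replicate screens, with viability over 70% of control, limit read from the data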;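 on Her2 level: lower value means less Her2 protein in the cells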;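 on viability: percent of carrier control wells set as 100% viability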); conditions: SKBR3 Her2 protein level, 18-24 h, measured here: SKBR3 viability, ATP luminescence, at 10 µM
# [2] = biological target: Receptor tyrosine-protein kinase erbB-2 (Homo sapiens) (UniProt P04626); test: as above; conditions: 18-24 h, at 10 µM, stronger effect = lower value
# Receptor tyrosine-protein kinase erbB-2 (Homo sapiens), sequence (P04626 whole entry, looked up): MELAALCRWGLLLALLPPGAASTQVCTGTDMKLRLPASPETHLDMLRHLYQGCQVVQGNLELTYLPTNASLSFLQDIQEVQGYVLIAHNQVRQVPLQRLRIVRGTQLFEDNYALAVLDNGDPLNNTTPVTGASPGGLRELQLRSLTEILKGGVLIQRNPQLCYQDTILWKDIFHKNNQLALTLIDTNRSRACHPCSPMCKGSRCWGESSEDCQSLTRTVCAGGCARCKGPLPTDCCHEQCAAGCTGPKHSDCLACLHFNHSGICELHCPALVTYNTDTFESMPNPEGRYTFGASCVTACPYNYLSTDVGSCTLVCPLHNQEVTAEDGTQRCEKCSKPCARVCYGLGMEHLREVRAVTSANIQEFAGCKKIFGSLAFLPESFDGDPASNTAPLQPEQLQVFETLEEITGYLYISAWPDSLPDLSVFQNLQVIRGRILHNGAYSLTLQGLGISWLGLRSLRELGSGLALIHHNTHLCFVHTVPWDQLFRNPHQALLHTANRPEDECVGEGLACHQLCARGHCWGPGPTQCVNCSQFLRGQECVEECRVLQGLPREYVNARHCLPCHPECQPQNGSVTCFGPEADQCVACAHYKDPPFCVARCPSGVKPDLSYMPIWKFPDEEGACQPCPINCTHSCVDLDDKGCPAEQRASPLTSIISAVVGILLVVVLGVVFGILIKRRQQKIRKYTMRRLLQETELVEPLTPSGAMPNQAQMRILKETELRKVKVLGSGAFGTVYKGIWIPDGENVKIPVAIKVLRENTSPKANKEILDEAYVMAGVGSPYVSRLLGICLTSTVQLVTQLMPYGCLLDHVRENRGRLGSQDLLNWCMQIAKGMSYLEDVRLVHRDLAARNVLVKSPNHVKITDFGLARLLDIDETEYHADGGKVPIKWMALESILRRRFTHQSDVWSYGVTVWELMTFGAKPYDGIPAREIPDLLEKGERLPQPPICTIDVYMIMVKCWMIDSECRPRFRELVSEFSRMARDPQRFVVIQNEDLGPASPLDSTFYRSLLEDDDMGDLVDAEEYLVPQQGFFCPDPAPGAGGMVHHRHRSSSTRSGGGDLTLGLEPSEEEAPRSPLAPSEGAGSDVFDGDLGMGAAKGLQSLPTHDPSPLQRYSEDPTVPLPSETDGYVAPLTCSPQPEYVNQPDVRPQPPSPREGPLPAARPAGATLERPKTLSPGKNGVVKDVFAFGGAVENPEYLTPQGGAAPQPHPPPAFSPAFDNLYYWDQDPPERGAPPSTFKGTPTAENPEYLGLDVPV
# [3] = reduced viability of SK-BR-3 breast cancer cells – cell-based, 24 h, human, pilot screen (AID 572;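 active means viability at or below 10% of carrier control in both of two separate runs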;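 further: compound exposure lasted between 18 and 24 h rather than exactly 24 h; 100% = carrier-treated control wells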); conditions: SK-BR-3 viability, CellTiter-Glo luminescence, at 10 µM, stronger effect = lower value
# [4] = HUVEC growth inhibition – cell-based, human, primary screen (AID 575;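 active means viability at or below 30% in both replicate assays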;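 further: 100% = median of untreated cell wells with 0.1% DMSO on each plate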); conditions: HUVEC proliferation, CellTiter-Glo luminescence, 72 h; at 10 µM; stronger effect = lower value
# Method in brief: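 Test system: primary human umbilical vein endothelial cells. Quantity: 1250 cells/well. Compound: single 10 µM dose, 0.1% DMSO, from 5x medium stock. Timing: 72 h treatment at 37 °C. Detection: ATP-based CellTiter-Glo luminescent read. Benchmarks: vehicle and MePR control wells. Format: 384-well plates coated with collagen.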
# [5] = H69AR cell proliferation blockers – human, duplicate replicates, primary screen (AID 580); conditions: H69AR lung tumor cells viability, ATP luminescence, 72 h; at 10 µM; stronger effect = lower value;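 further: 100% = mean luminescence of untreated wells and 0% = no signal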
# [6] = MRP1 drug-resistance reversers in H69AR cells – cell-based, doxorubicin co-treatment, pilot screen (AID 601;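 active means viability loss from added drug above about 55%, and viability with drug at most 40%, in both replicates, limit read from the data, passing the limit was not always enough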); conditions: CellTiter-Glo, 72 h, at 10 µM; for differential viability (reversal): stronger effect = higher value
# [7] = yeast transport mutant growth inhibition pilot in 384-well plates, post-Golgi transport modulator project (AID 636; in the data active means inhibition above about 31%); conditions: absorbance 615 nm, about 18 h, stronger effect = higher value
# [8] = growth suppression of yeast trafficking mutant, preliminary HTS, modulators of trafficking downstream of Golgi apparatus project, 1536-format plate, OD 615 nm (AID 637; in the data active means inhibition above about 30%); conditions: yeast transport mutant growth, absorbance 615 nm, 18 h; stronger effect = higher value
# [9] = H69AR cells + 2 uM doxorubicin, measured here: viability with 2 uM doxorubicin, stronger effect = lower value
# [10] = H69AR cells, compound alone cytotoxicity
SMILES,viability [1],Her2 level [2],viability [3],viability [4],viability [5],differential viability (reversal) ([6]; H69AR cells + 2 uM doxorubicin),"viability [6, 9]","viability [6, 10]",inhibition [7],inhibition [8]
O=C1c2ccccc2C(=O)N1CC(O)Cn1nnc2ccccc21 (stereo not given),120%,108% (inactive),120% (inactive),90.9% (inactive),95.9% (inactive),4.44% (inactive),91.5%,95.9%,-3.07% (inactive),-3.71% (inactive)
CCOC(=O)c1ccc(N2C(=O)CC(N(C)CCc3ccc(OC)c(OC)c3)C2=O)cc1 (stereo not given),102%,123% (inactive),102% (inactive),101% (inactive),96.8% (inactive),12.1% (inactive),84.7%,96.8%,-2.73% (inactive),-8.83% (inactive)
CCOC(=O)CSc1nc2sc(C)c(C)c2c(=O)n1C,104%,69% (inactive),104% (inactive),85.4% (inactive),94.2% (inactive),9.32% (inactive),84.8%,94.2%,-2.34% (inactive),-0.17% (inactive)
CCN(CC)Cc1csc(C(N)=O)c1,108%,107% (inactive),108% (inactive),104% (inactive),98.1% (inactive),5.04% (inactive),93.1%,98.1%,-1.22% (inactive),0.32% (inactive)
c1cncc(-c2nnc3sc(-c4ccco4)nn23)c1,118%,106% (inactive),118% (inactive),99.5% (inactive),91.5% (inactive),-6.86% (inactive),98.3%,91.5%,-5.39% (inactive),4.68% (inactive)
CS(=O)(=O)C1=C(O)C(=O)N(c2ccccc2)C1c1ccccc1 (stereo not given),109%,106% (inactive),109% (inactive),104% (inactive),105% (inactive),10.3% (inactive),94.4%,105%,-4.73% (inactive),0.33% (inactive)
CCOC(=O)C(C)Sc1nc2c(cnn2-c2ccc(C)cc2)c(=O)[nH]1 (stereo not given),83%,85.5% (inactive),83% (inactive),51.8% (inactive),14.4% (active),-58.2% (inactive),72.6%,14.4%,-2.53% (inactive),-11.2% (inactive)
CCOC(=O)c1cc2c(=O)n3cccc(C)c3nc2n(Cc2ccco2)c1=NC(=O)c1cccnc1,92.5%,82% (inactive),92.5% (inactive),71.4% (inactive),80.7% (inactive),8.21% (inactive),72.4%,80.7%,-1.71% (inactive),2.58% (inactive)
C[C@H](NC(=O)OC(C)(C)C)C(=O)NCC1CCC(C(=O)O)CC1 (stereo not given in full),101%,97% (inactive),101% (inactive),103% (inactive),108% (inactive),11.7% (inactive),96.4%,108%,-5.73% (inactive),-1.29% (inactive)
O=C(CSc1nnc(CNC(=O)c2cccs2)o1)Nc1cccc(C(F)(F)F)c1,83.5%,98.5% (inactive),83.5% (inactive),82.7% (inactive),92.8% (inactive),1.86% (inactive),90.9%,92.8%,-0.13% (inactive),-7% (inactive)
O=C(CN1CCN(Cc2ccc3c(c2)OCO3)CC1)Nc1ccc2c(c1)OCCO2,97%,89.5% (inactive),97% (inactive),93.8% (inactive),94.4% (inactive),16.4% (inactive),78%,94.4%,-2.43% (inactive),-1.27% (inactive)
COC(=O)c1ccc(C2NC(C(=O)O)CS2)cc1 (stereo not given),132%,103% (inactive),132% (inactive),102% (inactive),89% (inactive),-8.38% (inactive),97.3%,89%,-0.79% (inactive),3.02% (inactive)
O=c1c(-c2ccc(Br)cc2)coc2c(CN3CCOCC3)c(O)ccc12,85.5%,80.5% (inactive),85.5% (inactive),101% (inactive),92.2% (inactive),-4.24% (inactive),96.5%,92.2%,-3.33% (inactive),-2.22% (inactive)
COCCSc1ccccc1C(=O)Nc1nncs1,88%,102% (inactive),88% (inactive),96.2% (inactive),92.5% (inactive),3.37% (inactive),89.2%,92.5%,-4.73% (inactive),2.22% (inactive)
Cc1cccc(CCNC(=O)CCc2nc(-c3ccccc3F)no2)c1,91.5%,104% (inactive),91.5% (inactive),89.1% (inactive),93.5% (inactive),9.82% (inactive),83.7%,93.5%,-2.37% (inactive),-5% (inactive)
Clc1ccc(Cn2ncc3c(NCc4cccnc4)ncnc32)cc1,77.5%,86% (inactive),77.5% (inactive),90.5% (inactive),92% (inactive),-4.09% (inactive),96.1%,92%,-0.53% (inactive),3.77% (inactive)
Cc1nnc(SCC(=O)N2CC(=O)Nc3ccccc32)n1-c1ccccc1,93%,90% (inactive),93% (inactive),102% (inactive),97% (inactive),2.75% (inactive),94.3%,97%,-4.53% (inactive),4.84% (inactive)
O=C(CN1CCN(c2cccc(Cl)c2)CC1)N1CCCC1,105%,102% (inactive),105% (inactive),110% (inactive),78.8% (inactive),-2.74% (inactive),81.5%,78.8%,-6.75% (inactive),-7.46% (inactive)
Cc1ccc(S(=O)(=O)NCC(=O)N(CC(=O)NC2CCCCC2)Cc2ccco2)cc1,135%,100% (inactive),135% (inactive),91% (inactive),93.9% (inactive),2.62% (inactive),91.3%,93.9%,-5.87% (inactive),4.76% (inactive)
CCCNS(=O)(=O)c1ccc(OCC(=O)NCc2ccco2)cc1,93.5%,120% (inactive),93.5% (inactive),91.3% (inactive),83.7% (inactive),-3.46% (inactive),87.2%,83.7%,1.6% (inactive),-3.65% (inactive)
CCCc1ccc(S(=O)(=O)NCCc2ccncc2)cc1,96%,91.5% (inactive),96% (inactive),85.4% (inactive),106% (inactive),16.6% (inactive),89.6%,106%,-4.19% (inactive),-1.27% (inactive)
Cc1nc2sc(C#N)c(N)c2c2c1CCCC2,95.5%,78.5% (inactive),95.5% (inactive),85.7% (inactive),102% (inactive),-6% (inactive),108%,102%,-1.97% (inactive),4.36% (inactive)
COc1ccc2c(c1)C1(C)CC(C)(C)N2C(=O)N1c1ccccc1 (stereo not given),101%,89.5% (inactive),101% (inactive),61.5% (inactive),67.3% (inactive),-16.7% (inactive),84%,67.3%,-5.07% (inactive),-5.41% (inactive)
CCCn1c2ccccc2c2nnc(SCC(=O)Nc3ncccn3)nc21,105%,75.5% (inactive),105% (inactive),93.4% (inactive),87.6% (inactive),10.3% (inactive),77.4%,87.6%,-0.53% (inactive),-2.36% (inactive)
Nc1nnc(C(=O)c2ccccc2N)s1,108%,91% (inactive),108% (inactive),102% (inactive),96.3% (inactive),5.43% (inactive),90.9%,96.3%,-1.04% (inactive),3.93% (inactive)
O=C(O)CCCC(=O)NCCc1ccncc1,98%,89% (inactive),98% (inactive),97% (inactive),107% (inactive),7.97% (inactive),98.5%,107%,-1.84% (inactive),-1.27% (inactive)
Cc1cc(NCCN(C)C)n2nc(-c3cccs3)cc2n1,90%,107% (inactive),90% (inactive),102% (inactive),92.6% (inactive),10.5% (inactive),82.1%,92.6%,-4.8% (inactive),-2.62% (inactive)
Cc1ccc(-n2nc(C(=O)N3CCN(C)CC3)c3c4ccccc4n(C)c3c2=O)cc1,90.5%,80% (inactive),90.5% (inactive),99.9% (inactive),96.8% (inactive),2.81% (inactive),93.9%,96.8%,-1.97% (inactive),-1.61% (inactive)
